Source: ChEMBL document CHEMBL4020720, “Oxadiazole-substituted naphtho[2,3-b]thiophene-4,9-diones as potent inhibitors of keratinocyte hyperproliferation. Structure-activity relationships of the tricyclic quinone skeleton and the oxadiazole substituent” (Eur J Med Chem, 2017)

What was measured:
HaCaT [1] = assay: Antihyperproliferative activity against human HaCaT cells after 48 hrs by MTT assay; format: functional, cell-based
Summary of the method: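 HaCaT keratinocytes (mycoplasma-negative) exposed to compounds for 48 h, then MTT added (5 mg/mL stock in PBS) for 2 h at 37 °C. Formazan dissolved in DMSO and read at 570 nm, with 630 nm background. Inhibition = (1 − test/control) × 100, from test means (N = 3) against controls (N = 6-8). IC50 by nonlinear regression.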

HaCaT [2] = assay: Induction of superoxide generation in human HaCaT cells assessed as 2-OH-E+ oxidized product formation by measuring mean fluorescence intensity at 5 umol/L preincubated with 5 umol/L NQO-1 inhibitor dicoumarol for 25 mins followed by compound treatment measured after 18 hrs by flow cytometry (reference value: 407.59 +/- 68.7); format: functional
Summary of the method: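 HaCaT cells were cultured as for the chronic assay and preincubated 25 min with dicoumarol (5 µmol/L) before test compound was added. DHE was loaded for 30 min in the dark, then cells were trypsinized. 2-OH-E+ fluorescence was read by flow cytometry in FL2 (550–600 nm) on 10 000 live cells, dead cells gated out, as MFI against DMSO control. Triplicate.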

HaCaT [3] = assay: Induction of superoxide generation in human HaCaT cells assessed as 2-OH-E+ oxidized product formation by measuring mean fluorescence intensity at 5 umol/L after 18 hrs by flow cytometry (reference value: 367.5 +/- 80.1); format: functional
Summary of the method: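 HaCaT keratinocytes grown in DMEM with 10% FBS and penicillin/streptomycin for 24 h at 37 °C, then exposed to test compound (5 µM, 0.1% DMSO final) for 18 h. DHE was added and loaded for 30 min, with shaking for the first 5 min, in the dark. Cells were trypsinized and read by flow cytometry (488 nm excitation, FL2 550–600 nm), 10 000 live cells, dead cells gated out. Read-out is MFI versus DMSO control; triplicate.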

HaCaT [4] = assay: Induction of apoptosis in human HaCaT cells at 5 umol/L preincubated with 5 umol/L NQO-1 inhibitor dicoumarol for 25 mins followed by compound treatment measured after 18 hrs by 7-AAD staining based flow cytometry (reference value: 4.3 +/- 2.6%); format: functional; design: scale not given: the % may be the effect or the level left
[5] = molecular target: T1, NADPH--cytochrome P450 reductase (Homo sapiens, UniProt P16435); assay: Induction of recombinant human CPR-mediated superoxide generation assessed as one-electron reduction of compound by measuring SOD-inhibitable reduction of succinoylated cytochrome c per 2 mU enzyme at […] by spectrophotometric analysis (reference value: 0.2 +/- 0.1 micromol/L/min)
T1 sequence (P16435 whole entry): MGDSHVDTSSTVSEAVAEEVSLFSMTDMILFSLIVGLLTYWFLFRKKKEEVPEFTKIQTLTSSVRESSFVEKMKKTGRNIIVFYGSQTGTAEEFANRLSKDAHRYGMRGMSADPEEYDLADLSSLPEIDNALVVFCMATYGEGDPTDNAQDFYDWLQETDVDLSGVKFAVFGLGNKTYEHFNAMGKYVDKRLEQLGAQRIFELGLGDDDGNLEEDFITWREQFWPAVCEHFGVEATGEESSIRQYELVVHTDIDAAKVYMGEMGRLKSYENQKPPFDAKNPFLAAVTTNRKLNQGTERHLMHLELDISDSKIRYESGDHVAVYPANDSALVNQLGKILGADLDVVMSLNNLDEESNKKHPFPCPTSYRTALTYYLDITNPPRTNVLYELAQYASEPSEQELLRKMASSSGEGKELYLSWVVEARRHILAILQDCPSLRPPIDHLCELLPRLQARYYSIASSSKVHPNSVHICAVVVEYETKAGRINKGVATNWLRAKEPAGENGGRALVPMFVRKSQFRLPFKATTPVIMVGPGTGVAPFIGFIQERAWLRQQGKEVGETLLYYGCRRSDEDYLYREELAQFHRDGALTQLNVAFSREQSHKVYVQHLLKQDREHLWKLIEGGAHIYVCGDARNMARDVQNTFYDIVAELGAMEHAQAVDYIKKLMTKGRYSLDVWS

HaCaT [6] = assay: Induction of superoxide generation in human HaCaT cells assessed as 2-OH-E+ oxidized product formation by measuring mean fluorescence intensity at 50 umol/L after 30 mins by flow cytometry (reference value: 7.1 +/- 5.2); format: functional
[7] = molecular target: NAD(P)H dehydrogenase [quinone] 1 (Homo sapiens) (UniProt P15559); assay: Induction of recombinant human NQO-1-mediated superoxide generation assessed as two-electron reduction of compound by measuring SOD-inhibitable reduction of cytochrome c per unit enzyme at […] by spectrophotometric analysis (reference value: 0.2 +/- 0.1 micromol/L/min)
NAD(P)H dehydrogenase [quinone] 1 (Homo sapiens), sequence (P15559 whole entry): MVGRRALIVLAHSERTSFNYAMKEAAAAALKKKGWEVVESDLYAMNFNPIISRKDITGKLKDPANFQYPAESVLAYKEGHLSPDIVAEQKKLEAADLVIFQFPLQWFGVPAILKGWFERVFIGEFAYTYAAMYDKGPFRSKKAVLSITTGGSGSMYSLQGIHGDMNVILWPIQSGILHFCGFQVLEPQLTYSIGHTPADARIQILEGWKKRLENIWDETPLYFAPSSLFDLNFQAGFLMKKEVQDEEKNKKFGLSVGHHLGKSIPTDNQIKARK

HaCaT [8] = assay: Induction of apoptosis in human HaCaT cells at 5 umol/L after 18 hrs by 7-AAD staining based flow cytometry (reference value: 3 +/- 1%); format: functional

Row | SMILES | IC50 (HaCaT [1]) | other results
1 | O=C(/C=C/c1cc2c(s1)C(=O)c1ccccc1C2=O)c1ccccc1 | > 30 µM | –
2 | O=C1c2ccccc2C(=O)c2sc(/C=N/Nc3ccccc3)cc21 | > 30 µM | –
3 | CCc1noc(-c2cc3c(s2)Cc2ccccc2C3=O)n1 | 7.3 µM | –
4 | COc1ccc(C(=O)Nc2cc3c(s2)C(=O)c2ccccc2C3=O)cc1 | 1.1 µM | –
5 | CCc1noc(-c2ccc3sc4ccccc4c(=O)c3c2)n1 | > 30 µM | –
6 | CCc1noc(-c2ccc(C(=O)c3ccccc3)s2)n1 | > 30 µM | –
7 | CCc1noc(-c2ccc3ccccc3c2)n1 | > 30 µM | –
8 | O=Cc1cc2c(s1)C(=O)c1ccccc1C2=O | 1.2 µM | –
9 | O=C1c2ccccc2C(=O)c2sc([N+](=O)[O-])cc21 | 1.8 µM | Flu intensity (HaCaT [2]): 1022; Flu intensity (HaCaT [3]): 973.8; Activity (HaCaT [4]): 3.4%; Activity [5]: 2 µmol/L/min; Flu intensity (HaCaT [6]): 138; Activity [7]: 4.6 µmol/L/min; Activity (HaCaT [8]): 5.6%
10 | CCc1noc(-c2ccccc2)n1 | > 30 µM | –
11 | CCc1noc(C2=CC(=O)c3ccccc3C2=O)n1 | > 30 µM | –
12 | CC(C)C(=O)Nc1cc2c(s1)C(=O)c1ccccc1C2=O | 3.3 µM | –
13 | O=C(Nc1cc2c(s1)C(=O)c1ccccc1C2=O)c1ccccc1 | 2.3 µM | –
14 | CCc1noc(-c2cccs2)n1 | > 30 µM | –
15 | CCc1nnc(-c2cc3c(s2)C(=O)c2ccccc2C3=O)o1 | 0.15 µM | –
16 | O=C1c2ccccc2C(=O)c2sc(-c3nncs3)cc21 | 0.3 µM | –
17 | CCC(=O)Nc1cc2c(s1)C(=O)c1ccccc1C2=O | 9.6 µM | –
18 | Cc1cc2c(s1)C(=O)c1ccccc1C2=O | 5.2 µM | Flu intensity (HaCaT [2]): 633.5; Flu intensity (HaCaT [3]): 517; Activity (HaCaT [4]): 4.3%; Activity [5]: 1.1 µmol/L/min; Flu intensity (HaCaT [6]): 11.5; Activity [7]: 0.3 µmol/L/min; Activity (HaCaT [8]): 4.3%
19 | CCc1noc(-c2cc3ccccc3s2)n1 | > 30 µM | –
20 | CCc1noc(-c2cc3c(s2)C(=O)C=CC3=O)n1 | 11 µM | –
21 | CCCCc1nnc(-c2cc3c(s2)C(=O)c2ccccc2C3=O)o1 | 1.9 µM | –
22 | CCc1noc(-c2cc3cc4ccccc4cc3s2)n1 | > 30 µM | –
23 | Cc1nnc(-c2cc3c(s2)C(=O)c2ccccc2C3=O)o1 | 0.08 µM | –
24 | CCc1noc(-c2cc(C(C)=O)cs2)n1 | > 30 µM | –
25 | CC(=O)c1cc2c(s1)C(=O)c1ccccc1C2=O | – | Flu intensity (HaCaT [2]): 434.5; Flu intensity (HaCaT [3]): 500; Activity (HaCaT [4]): 3.7%; Activity [5]: 1.2 µmol/L/min; Flu intensity (HaCaT [6]): 19.2; Activity [7]: 0.8 µmol/L/min; Activity (HaCaT [8]): 4.2%
26 | CC(=O)/C=C/c1cc2c(s1)C(=O)c1ccccc1C2=O | > 30 µM | –
27 | CCCC(=O)Nc1cc2c(s1)C(=O)c1ccccc1C2=O | 5.7 µM | –

Row | SMILES | IC50 (HaCaT [1]) | other results
28 | CCc1noc(-c2cc3c(s2)C(=O)c2ccccc2C3=O)n1 | 0.36 µM | Flu intensity (HaCaT [2]): 558.7; Flu intensity (HaCaT [3]): 930.1; Activity (HaCaT [4]): 6.9%; Activity [5]: 0.9 µmol/L/min; Flu intensity (HaCaT [6]): 25.2; Activity [7]: 0.5 µmol/L/min; Activity (HaCaT [8]): 39.3%
29 | NNC(=O)c1cc2c(s1)C(=O)c1ccccc1C2=O | 1.7 µM | –
30 | O=C1c2ccccc2C(=O)c2sc(-c3nnn[nH]3)cc21 | > 30 µM | –
31 | CCc1nnc(-c2cc3c(s2)C(=O)c2ccccc2C3=O)s1 | > 15 µM | –
32 | O=C1c2ccccc2C(=O)c2sccc21 [THIOPHENONAPHTHOQUINONE] | – | Flu intensity (HaCaT [2]): 583.3; Flu intensity (HaCaT [3]): 552.7; Activity (HaCaT [4]): 7.4%; Activity [5]: 1.2 µmol/L/min; Flu intensity (HaCaT [6]): 10.5; Activity [7]: 1.2 µmol/L/min; Activity (HaCaT [8]): 4%
33 | CN/N=C/c1cc2c(s1)C(=O)c1ccccc1C2=O | > 30 µM | –
34 | CCc1nc(-c2cc3c(s2)C(=O)c2ccccc2C3=O)no1 | 0.58 µM | –
35 | COC(=O)c1cc2c(s1)C(=O)c1ccccc1C2=O | 0.71 µM | –
36 | CCc1noc(C=C2c3ccccc3C(=O)c3ccccc32)n1 | 6.5 µM | –
37 | CCc1noc(-c2ccc(C(C)=O)cc2)n1 | > 30 µM | –
38 | CCc1noc(-c2cc3c(OC)c4ccccc4c(OC)c3s2)n1 | 6.7 µM | –
39 | CCc1noc(-c2ccc3c(c2)C(=O)c2ccccc2C3=O)n1 | > 30 µM | –
40 | Cc1nnc(-c2cc3c(s2)C(=O)c2ccccc2C3=O)s1 | 3.7 µM | –
41 | O=C1c2ccccc2C(=O)c2sc(-c3nnc(-c4ccccc4)o3)cc21 | > 30 µM | –
42 | O=C1c2ccccc2C(=O)c2c([N+](=O)[O-])csc21 | 1.1 µM | –
43 | CCc1noc(-c2cc3c(OC)c4ccccc4cc3s2)n1 | > 30 µM | –
44 | O=C1c2ccccc2C(=O)c2sc(-c3nnco3)cc21 | 0.22 µM | –
45 | CCc1noc(-c2ccc3c(=O)c4ccccc4oc3c2)n1 | > 30 µM | –
46 | CC1=CC(=O)c2ccccc2C1=O [MENADIONE] | – | Flu intensity (HaCaT [2]): 457.2; Flu intensity (HaCaT [3]): 431.9; Activity (HaCaT [4]): 3.1%; Activity [5]: 2.1 µmol/L/min; Flu intensity (HaCaT [6]): 44; Activity [7]: 1 µmol/L/min; Activity (HaCaT [8]): 4.8%
47 | O=C(O)c1cc2c(s1)C(=O)c1ccccc1C2=O | > 30 µM | –
48 | N#Cc1cc2c(s1)C(=O)c1ccccc1C2=O | 0.46 µM | –
49 | CCc1noc(-c2cc3oc4ccccc4c(=O)c3s2)n1 | > 30 µM | –
50 | Nc1cc2c(s1)C(=O)c1ccccc1C2=O | > 30 µM | Flu intensity (HaCaT [2]): 502.3; Flu intensity (HaCaT [3]): 518; Activity (HaCaT [4]): 3.2%; Activity [5]: 1.1 µmol/L/min; Flu intensity (HaCaT [6]): 76.7; Activity [7]: 0.8 µmol/L/min; Activity (HaCaT [8]): 5.6%
51 | CCc1noc(-c2cc3c(OC)ccc(OC)c3s2)n1 | > 30 µM | –
52 | CCc1noc(-c2ccc3c(c2)C(=O)C=CC3=O)n1 | 14 µM | –
53 | CCc1nc(-c2ccc3c(c2)C(=O)c2ccccc2C3=O)no1 | > 30 µM | –
